Measurements: ChEMBL document CHEMBL4261538, “Synthesis and molecular docking studies of xanthone attached amino acids as potential antimicrobial and anti-inflammatory agents” (Medchemcomm, 2017)
In brackets after ≈: the same amount, converted by molar mass. Activity calls are given as the source filed them. The rule behind the calls is not given here.

Legend:
Staphylococcus aureus [1] = test: Antibacterial activity against Staphylococcus aureus at 25 ug/ml incubated for 24 hrs by agar well diffusion method; format: functional; details: read-out: DIZ
Summary of the method: (§1)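 Bacteria grown in nutrient broth at 37 °C for 24 h, then subcultured at room temperature. Compounds dissolved in DMSO at 5 mg mL⁻¹ and 5–20 µL added to 6 mm wells, giving 25, 50, 75, 100 µg per well. Gentamicin was the positive control and DMSO the negative control. Plates held at 37 °C for 24 h, then inhibition zone diameter (mm) measured. Values are means of three determinations.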

Staphylococcus aureus [2] = test: Antibacterial activity against Staphylococcus aureus at 50 ug/ml incubated for 24 hrs by agar well diffusion method; format: functional; details: read-out: DIZ; summary of the method: as §1
Staphylococcus aureus [3] = test: Antibacterial activity against Staphylococcus aureus at 75 ug/ml incubated for 24 hrs by agar well diffusion method; format: functional; details: read-out: DIZ; summary of the method: as §1
Staphylococcus aureus [4] = test: Antibacterial activity against Staphylococcus aureus at 100 ug/ml incubated for 24 hrs by agar well diffusion method; format: functional; details: read-out: DIZ; summary of the method: as §1
Bacillus subtilis [5] = test: Antibacterial activity against Bacillus subtilis at 25 ug/ml incubated for 24 hrs by agar well diffusion method; format: functional; details: for zone of inhibition at 25 µg/mL: read-out: DIZ; summary of the method: as §1
Bacillus subtilis [6] = test: Antibacterial activity against Bacillus subtilis at 50 ug/ml incubated for 24 hrs by agar well diffusion method; format: functional; details: for zone of inhibition at 50 µg/mL: read-out: DIZ; summary of the method: as §1
Bacillus subtilis [7] = test: Antibacterial activity against Bacillus subtilis at 75 ug/ml incubated for 24 hrs by agar well diffusion method; format: functional; details: read-out: DIZ; summary of the method: as §1
Bacillus subtilis [8] = test: Antibacterial activity against Bacillus subtilis at 100 ug/ml incubated for 24 hrs by agar well diffusion method; format: functional; details: read-out: DIZ; summary of the method: as §1
Escherichia coli [9] = test: Antibacterial activity against Escherichia coli at 25 ug/ml incubated for 24 hrs by agar well diffusion method; format: functional; details: read-out: DIZ; summary of the method: as §1
Escherichia coli [10] = test: Antibacterial activity against Escherichia coli at 50 ug/ml incubated for 24 hrs by agar well diffusion method; format: functional; details: read-out: DIZ; summary of the method: as §1
Escherichia coli [11] = test: Antibacterial activity against Escherichia coli at 75 ug/ml incubated for 24 hrs by agar well diffusion method; format: functional; details: read-out: DIZ; summary of the method: as §1
Escherichia coli [12] = test: Antibacterial activity against Escherichia coli at 100 ug/ml incubated for 24 hrs by agar well diffusion method; format: functional; details: read-out: DIZ; summary of the method: as §1
Klebsiella pneumoniae [13] = test: Antibacterial activity against Klebsiella pneumoniae at 25 ug/ml incubated for 24 hrs by agar well diffusion method; format: functional; details: read-out: DIZ; summary of the method: as §1
Klebsiella pneumoniae [14] = test: Antibacterial activity against Klebsiella pneumoniae at 50 ug/ml incubated for 24 hrs by agar well diffusion method; format: functional; details: read-out: DIZ; summary of the method: as §1
Klebsiella pneumoniae [15] = test: Antibacterial activity against Klebsiella pneumoniae at 75 ug/ml incubated for 24 hrs by agar well diffusion method; format: functional; details: read-out: DIZ; summary of the method: as §1
Klebsiella pneumoniae [16] = test: Antibacterial activity against Klebsiella pneumoniae at 100 ug/ml incubated for 24 hrs by agar well diffusion method; format: functional; details: read-out: DIZ; summary of the method: as §1
Aspergillus niger [17] = test: Antifungal activity against Aspergillus niger at 25 ug/ml incubated for 48 hrs by agar well diffusion method; format: functional; details: for zone of inhibition at 25 µg/mL: read-out: DIZ
Summary of the method: (§2)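 Compounds dissolved in DMSO at 5 mg mL⁻¹ and 5–20 µL added to 6 mm wells, giving 25, 50, 75, 100 µg per well. Bavistin was the positive control and DMSO the negative control. Plates incubated at 28 °C for 48 h, then inhibition zone diameter (mm) measured. Values are means of three determinations.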

Aspergillus niger [18] = test: Antifungal activity against Aspergillus niger at 50 ug/ml incubated for 48 hrs by agar well diffusion method; format: functional; details: for zone of inhibition at 50 µg/mL: read-out: DIZ; summary of the method: as §2
Aspergillus niger [19] = test: Antifungal activity against Aspergillus niger at 75 ug/ml incubated for 48 hrs by agar well diffusion method; format: functional; details: read-out: DIZ; summary of the method: as §2
Aspergillus niger [20] = test: Antifungal activity against Aspergillus niger at 100 ug/ml incubated for 48 hrs by agar well diffusion method; format: functional; details: read-out: DIZ; summary of the method: as §2
Candida albicans [21] = test: Antifungal activity against Candida albicans at 25 ug/ml incubated for 48 hrs by agar well diffusion method; format: functional; details: read-out: DIZ; summary of the method: as §2
Candida albicans [22] = test: Antifungal activity against Candida albicans at 50 ug/ml incubated for 48 hrs by agar well diffusion method; format: functional; details: read-out: DIZ; summary of the method: as §2
Candida albicans [23] = test: Antifungal activity against Candida albicans at 75 ug/ml incubated for 48 hrs by agar well diffusion method; format: functional; details: read-out: DIZ; summary of the method: as §2
Candida albicans [24] = test: Antifungal activity against Candida albicans at 100 ug/ml incubated for 48 hrs by agar well diffusion method; format: functional; details: read-out: DIZ; summary of the method: as §2
Fusarium oxysporum [25] = test: Antifungal activity against Fusarium oxysporum at 25 ug/ml incubated for 48 hrs by agar well diffusion method; format: functional; details: read-out: DIZ; summary of the method: as §2
Fusarium oxysporum [26] = test: Antifungal activity against Fusarium oxysporum at 50 ug/ml incubated for 48 hrs by agar well diffusion method; format: functional; details: read-out: DIZ; summary of the method: as §2
Fusarium oxysporum [27] = test: Antifungal activity against Fusarium oxysporum at 75 ug/ml incubated for 48 hrs by agar well diffusion method; format: functional; details: read-out: DIZ; summary of the method: as §2
Fusarium oxysporum [28] = test: Antifungal activity against Fusarium oxysporum at 100 ug/ml incubated for 48 hrs by agar well diffusion method; format: functional; details: read-out: DIZ; summary of the method: as §2
Erythrocyte = test: Anti-inflammatory activity in human RBC assessed as inhibition of hypotonic solution-induced hemolysis after 10 mins by spectrophotometric method; format: functional, cell-based
Summary of the method: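 Human blood (heparinized) washed with 0.9% saline, packed cells made into a 40% v/v stock in isotonic phosphate buffer (154 mM NaCl, 10 mM sodium phosphate, pH 7.4). Stock RBC mixed with hypotonic buffer (50 mM NaCl, 10 mM phosphate, pH 7.4) plus sample at 20–100 µg mL⁻¹.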

SMILES	zone of inhibition at 25 µg/mL (Staphylococcus aureus [1]) [mm]	zone of inhibition at 50 µg/mL (Staphylococcus aureus [2]) [mm]	zone of inhibition at 75 µg/mL (Staphylococcus aureus [3]) [mm]	zone of inhibition at 100 µg/mL (Staphylococcus aureus [4]) [mm]	zone of inhibition at 75 µg/mL (Bacillus subtilis [7]) [mm]	zone of inhibition at 100 µg/mL (Bacillus subtilis [8]) [mm]	zone of inhibition at 25 µg/mL (Klebsiella pneumoniae [13]) [mm]	zone of inhibition at 50 µg/mL (Klebsiella pneumoniae [14]) [mm]	zone of inhibition at 75 µg/mL (Klebsiella pneumoniae [15]) [mm]	zone of inhibition at 100 µg/mL (Klebsiella pneumoniae [16]) [mm]	zone of inhibition at 75 µg/mL (Aspergillus niger [19]) [mm]	zone of inhibition at 100 µg/mL (Aspergillus niger [20]) [mm]	zone of inhibition at 25 µg/mL (Candida albicans [21]) [mm]	zone of inhibition at 50 µg/mL (Candida albicans [22]) [mm]	zone of inhibition at 75 µg/mL (Candida albicans [23]) [mm]	zone of inhibition at 100 µg/mL (Candida albicans [24]) [mm]	zone of inhibition at 25 µg/mL (Fusarium oxysporum [25]) [mm]	zone of inhibition at 50 µg/mL (Fusarium oxysporum [26]) [mm]	zone of inhibition at 75 µg/mL (Fusarium oxysporum [27]) [mm]	zone of inhibition at 100 µg/mL (Fusarium oxysporum [28]) [mm]	also measured
C[C@H](NC(=O)OC(C)(C)C)C(=O)Oc1ccc2c(=O)c3ccccc3oc2c1	6	10	14	19	19	22	6	13	19	22	15	18	7	12	15	17	6	10	14	18	zone of inhibition at 25 µg/mL (Bacillus subtilis [5]): 8 mm; zone of inhibition at 50 µg/mL (Bacillus subtilis [6]): 14 mm; zone of inhibition at 25 µg/mL (Escherichia coli [9]): 17 mm; zone of inhibition at 50 µg/mL (Escherichia coli [10]): 14 mm; zone of inhibition at 75 µg/mL (Escherichia coli [11]): 20 mm; zone of inhibition at 100 µg/mL (Escherichia coli [12]): 23 mm; zone of inhibition at 25 µg/mL (Aspergillus niger [17]): 8 mm; zone of inhibition at 50 µg/mL (Aspergillus niger [18]): 12 mm; IC50 (Erythrocyte): 70 µg/mL (≈ 183 µM)
CSCC[C@H](N)C(=O)Oc1ccc2c(=O)c3ccccc3oc2c1.Cl	17	19	22	28	25	31	17	24	29	33	21	24	12	17	21	23	13	17	19	22	zone of inhibition at 25 µg/mL (Bacillus subtilis [5]): 15 mm; zone of inhibition at 50 µg/mL (Bacillus subtilis [6]): 20 mm; zone of inhibition at 25 µg/mL (Escherichia coli [9]): 17 mm; zone of inhibition at 50 µg/mL (Escherichia coli [10]): 21 mm; zone of inhibition at 75 µg/mL (Escherichia coli [11]): 25 mm; zone of inhibition at 100 µg/mL (Escherichia coli [12]): 29 mm; zone of inhibition at 25 µg/mL (Aspergillus niger [17]): 11 mm; zone of inhibition at 50 µg/mL (Aspergillus niger [18]): 18 mm; IC50 (Erythrocyte): 34 µg/mL
N[C@@H](Cc1c[nH]c2ccccc12)C(=O)O [TRYPTOPHAN]	6	9	13	19	12	15	6	10	13	17	11	14	5	9	13	16	4	7	9	11	zone of inhibition at 25 µg/mL (Bacillus subtilis [5]): 4 mm; zone of inhibition at 50 µg/mL (Bacillus subtilis [6]): 8 mm; zone of inhibition at 25 µg/mL (Escherichia coli [9]): 6 mm; zone of inhibition at 50 µg/mL (Escherichia coli [10]): 9 mm; zone of inhibition at 75 µg/mL (Escherichia coli [11]): 14 mm; zone of inhibition at 100 µg/mL (Escherichia coli [12]): 17 mm; zone of inhibition at 25 µg/mL (Aspergillus niger [17]): 4 mm; zone of inhibition at 50 µg/mL (Aspergillus niger [18]): 7 mm
N[C@@H](Cc1ccc(O)cc1)C(=O)O [TYROSINE]	4	8	12	17	9	12	4	7	11	15	7	11	4	8	13	15	3	7	12	14	diameter of the inhibition zone (DIZ) (Bacillus subtilis [5]): inactive; diameter of the inhibition zone (DIZ) (Bacillus subtilis [6]): inactive; diameter of the inhibition zone (DIZ) (Aspergillus niger [17]): inactive; diameter of the inhibition zone (DIZ) (Aspergillus niger [18]): inactive
